Measured values reported in ChEMBL document CHEMBL3351247 (J Med Chem, 2014).
Calls of active or inactive are those of the source. No cut-off for these calls is given here.

Tests used:
[1] = biological target: Kappa-type opioid receptor (Homo sapiens, UniProt P41145); test: Agonist activity at human KOR expressed in CHO cells assessed as inhibition of forskolin-induced cAMP accumulation after 30 mins by luminescence assay; assay type: functional, cell-based
Outline: (§1)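 CHO cells stably expressing KOR or MOR, plated at 10 000 cells/well and incubated overnight at 37 °C. Compounds given as 10-point serial dilutions (1% DMSO final) with 20 μM forskolin final in HBSS/10 mM HEPES. Incubation 30 min at 37 °C, then detection reagents overnight at room temperature. HitHunter cAMP luminescence read-out; data normalized to vehicle and forskolin-only controls, nonlinear regression.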

Mu-type opioid receptor = Mu-type opioid receptor (Homo sapiens, UniProt P35372); test: Agonist activity at human MOR expressed in CHO cells assessed as inhibition of forskolin-induced cAMP accumulation after 30 mins by luminescence assay; assay type: functional, cell-based; outline: as §1
Mu-type opioid receptor, sequence (P35372 whole entry): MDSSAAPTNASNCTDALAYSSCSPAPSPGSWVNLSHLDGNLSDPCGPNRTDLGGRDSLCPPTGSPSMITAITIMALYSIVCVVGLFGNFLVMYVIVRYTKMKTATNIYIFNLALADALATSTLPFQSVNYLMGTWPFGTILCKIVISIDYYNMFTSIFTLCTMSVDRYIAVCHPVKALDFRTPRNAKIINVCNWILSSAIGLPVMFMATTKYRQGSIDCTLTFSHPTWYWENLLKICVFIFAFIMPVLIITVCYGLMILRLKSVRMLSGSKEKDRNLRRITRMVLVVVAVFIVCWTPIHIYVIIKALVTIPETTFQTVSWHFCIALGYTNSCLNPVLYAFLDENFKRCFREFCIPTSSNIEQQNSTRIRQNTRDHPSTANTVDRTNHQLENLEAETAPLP

Rattus norvegicus [2] = test: Inhibition of cocaine-prime-induced reinstatement in Sprague-Dawley rat at 1 mg/kg, ip administered 10 mins prior to cocaine challenge relative to vehicle-treated control; assay type: functional, organism-based; design: dose 1 mg/kg
Outline: (§2)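 Male Sprague-Dawley rats (300–350 g) self-administered IV cocaine (0.5 mg/kg/infusion, jugular cannula) in daily 2 h sessions on FR5 until stable (<20% variation over 3 days). Extinction with saline-heparin and no light cue until responses fell below 20% of baseline. Agonist given ip in DMSO:Tween 80:water 2:1:7 10 min before a cocaine prime (20 mg/kg). Active lever presses recorded.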

Rattus norvegicus [3] = test: Toxicity in Sprague-Dawley rat assessed as inactive lever pressing during self administration period at 1 mg/kg, ip; assay type: organism-based; design: dose 1 mg/kg, route intraperitoneal; conditions: in vivo
Outline: (§3)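 Male Sprague-Dawley rats (300–350 g) trained to IV cocaine self-administration (0.5 mg/kg/infusion) on FR5 in 2 h daily sessions, then extinction with saline-heparin and cocaine-prime (20 mg/kg) reinstatement. Agonist given ip in DMSO:Tween 80:water 2:1:7 10 min before prime.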

Rattus norvegicus [4] = test: Toxicity in Sprague-Dawley rat assessed as inactive lever pressing during self administration period at 0.3 mg/kg, ip; assay type: organism-based; design: dose 0.3 mg/kg, route intraperitoneal; conditions: in vivo; outline: as §3
Rattus norvegicus [5] = test: Toxicity in Sprague-Dawley rat assessed as inactive lever pressing during extinction period at 1 mg/kg, ip; assay type: organism-based; design: dose 1 mg/kg, route intraperitoneal; conditions: in vivo; outline: as §3
Rattus norvegicus [6] = test: Toxicity in Sprague-Dawley rat assessed as inactive lever pressing during extinction period at 0.3 mg/kg, ip; assay type: organism-based; design: dose 0.3 mg/kg, route intraperitoneal; conditions: in vivo; outline: as §3
Rattus norvegicus [7] = test: Toxicity in Sprague-Dawley rat assessed as inactive lever pressing during reinstatement period at 1 mg/kg, ip; assay type: organism-based; design: dose 1 mg/kg, route intraperitoneal; conditions: in vivo; outline: as §3
Rattus norvegicus [8] = test: Toxicity in Sprague-Dawley rat assessed as inactive lever pressing during reinstatement period at 0.3 mg/kg, ip; assay type: organism-based; design: dose 0.3 mg/kg, route intraperitoneal; conditions: in vivo; outline: as §3
Rattus norvegicus [9] = test: Inhibition of cocaine-prime-induced reinstatement in Sprague-Dawley rat at 0.3 to 1 mg/kg, ip administered 10 mins prior to cocaine challenge relative to vehicle-treated control; assay type: functional, organism-based; outline: as §2
Rattus norvegicus [10] = test: Inhibition of cocaine-prime-induced reinstatement in Sprague-Dawley rat at 0.1 to 0.3 mg/kg, ip administered 10 mins prior to cocaine challenge relative to vehicle-treated control; assay type: functional, organism-based; outline: as §2

Kappa-type opioid receptor, sequence (P41145 whole entry): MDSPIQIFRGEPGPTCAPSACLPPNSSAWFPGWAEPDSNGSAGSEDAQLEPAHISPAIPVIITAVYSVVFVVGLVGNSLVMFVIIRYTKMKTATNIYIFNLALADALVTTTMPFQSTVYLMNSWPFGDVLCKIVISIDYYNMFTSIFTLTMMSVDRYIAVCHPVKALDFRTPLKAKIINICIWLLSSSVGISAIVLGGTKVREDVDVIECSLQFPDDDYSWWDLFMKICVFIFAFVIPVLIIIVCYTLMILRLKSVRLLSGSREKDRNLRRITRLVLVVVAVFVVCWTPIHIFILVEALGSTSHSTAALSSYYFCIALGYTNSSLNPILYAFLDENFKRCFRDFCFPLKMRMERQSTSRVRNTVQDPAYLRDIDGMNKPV

| Compound | EC50 [1] [nM] | Emax [1] [%] | EC50 (Mu-type opioid receptor) [nM] | inhibition (Rattus norvegicus [2]) | Activity (Rattus norvegicus [3]) | Activity (Rattus norvegicus [4]) | Activity (Rattus norvegicus [5]) | Activity (Rattus norvegicus [6]) | Activity (Rattus norvegicus [7]) | Activity (Rattus norvegicus [8]) | inhibition (Rattus norvegicus [9]) | inhibition (Rattus norvegicus [10]) |
| --- | --- | --- | --- | --- | --- | --- | --- | --- | --- | --- | --- | --- |
| COC(=O)[C@@H]1C[C@H](OC(C)=O)C(=O)[C@H]2[C@@]1(C)CC[C@H]1C(=O)O[C@H](c3ccoc3C)C[C@]21C | 0.41 | 100 | ≥ 10000 | inactive | Non-toxic | Non-toxic | Non-toxic | Non-toxic | Non-toxic | Non-toxic |  |  |
| COC(=O)[C@@H]1C[C@H](OC(C)=O)C(=O)[C@H]2[C@@]1(C)CC[C@H]1C(=O)O[C@H](c3ccoc3Br)C[C@]21C |  |  | ≥ 10000 |  | Non-toxic | Non-toxic | Non-toxic | Non-toxic | Non-toxic | Non-toxic | Active |  |
| C#Cc1occc1[C@@H]1C[C@]2(C)[C@H]3C(=O)[C@@H](OC(C)=O)C[C@@H](C(=O)OC)[C@]3(C)CC[C@H]2C(=O)O1 | 0.019 | 100 | ≥ 10000 |  | Non-toxic | Non-toxic | Non-toxic | Non-toxic | Non-toxic | Non-toxic |  | Active |
